From article PMC6147618 (Molecules : A Journal of Synthetic Chemistry and Natural …, 2005)

Columns and labels:
P450 = conditions: cited from earlier work
Caco-2 monolayers = assay: Caco-2 monolayer permeability; format: in vitro ADME; conditions: Hank's balanced salt solution, 25 mM HEPES pH 7.4, 37°C
Summary of the method: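 Caco-2 cells were grown in DMEM with 10% foetal bovine serum, 2mM L-glutamine and 1% non-essential amino acids, at 37°C, 95% humidity and 5% CO2, on Transwell polycarbonate inserts. Transport was run in air at 37°C and 95% humidity, in HBSS with 25mM HEPES (pH 7.4). Values are means ± sd of 5 monolayers, or n = 3 for co-incubation experiments.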

| SMILES | P450-mediated metabolism (P450; in the absence of alkylamide 3) | diffusion across the Caco-2 monolayers (Caco-2 monolayers) | effect on P450-mediated metabolism of alkylamide 1 (P450; alkylamide 3 present together with 1) |
| --- | --- | --- | --- |
| C/C=C\C=C/CC/C=C/C=C/C(=O)NCC(C)C [compound 1, (2E,4E,8Z,10Z)-N-isobutyldodeca-2,4,8,10-tetraenamide] | rapid metabolism | – | – |
| O=C(/C=C/c1ccc(O)c(O)c1)O[C@@H](C(=O)O)[C@@H](OC(=O)/C=C/c1ccc(O)c(O)c1)C(=O)O [cichoric acid] | – | non-diffusing | – |
| C#CC#CCCCC/C=C/C(=O)NCC(C)C [compound 3, (2E)-N-isobutylundeca-2-ene-8,10-diynamide] | – | rapidly diffuse | prevented the rapid metabolism of 1 |
